TRPC4 act: opens the mouse TRPC4 cation channel | hit rate 0.49% among 310,000 | Q9QUQ5 | AID 2237 | B-score at 10 µM | HEK293 TRPC4beta/mu-opioid, Fluo4 calcium fluorescence; hits give high values;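 active = B-score above 5 SD of library B-scores, and initial fluorescence ratio not above library mean plus 5 SD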;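 note: positive B-score marks a calcium rise read as TRPC4 activation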
Target sequence (Q9QUQ5 whole entry, looked up): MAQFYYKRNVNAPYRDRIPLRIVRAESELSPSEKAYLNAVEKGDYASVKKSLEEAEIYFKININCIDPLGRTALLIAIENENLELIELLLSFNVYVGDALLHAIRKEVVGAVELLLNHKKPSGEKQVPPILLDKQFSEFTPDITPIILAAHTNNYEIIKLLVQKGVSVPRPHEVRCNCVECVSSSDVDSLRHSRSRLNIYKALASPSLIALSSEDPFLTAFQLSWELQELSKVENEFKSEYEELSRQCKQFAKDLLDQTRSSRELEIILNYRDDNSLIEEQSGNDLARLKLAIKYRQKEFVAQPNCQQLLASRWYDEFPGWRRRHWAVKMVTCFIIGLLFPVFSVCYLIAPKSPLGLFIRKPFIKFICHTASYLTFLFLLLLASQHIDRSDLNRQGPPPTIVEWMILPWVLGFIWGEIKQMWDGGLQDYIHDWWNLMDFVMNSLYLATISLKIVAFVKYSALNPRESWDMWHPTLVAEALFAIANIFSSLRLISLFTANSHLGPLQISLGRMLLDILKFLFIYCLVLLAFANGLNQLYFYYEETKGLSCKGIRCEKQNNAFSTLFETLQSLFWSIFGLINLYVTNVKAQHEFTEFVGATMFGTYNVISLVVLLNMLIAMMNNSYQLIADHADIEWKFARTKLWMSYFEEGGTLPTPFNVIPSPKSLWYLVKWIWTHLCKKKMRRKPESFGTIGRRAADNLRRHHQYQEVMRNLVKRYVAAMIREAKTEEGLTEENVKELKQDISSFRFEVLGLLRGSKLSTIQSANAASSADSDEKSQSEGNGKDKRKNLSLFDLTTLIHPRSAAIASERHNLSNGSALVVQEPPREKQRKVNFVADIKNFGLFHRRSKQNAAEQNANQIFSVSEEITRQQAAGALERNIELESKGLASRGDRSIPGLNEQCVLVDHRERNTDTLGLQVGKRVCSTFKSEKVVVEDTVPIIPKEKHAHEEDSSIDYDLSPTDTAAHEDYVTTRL
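system = HEK293 cells stably co-expressing mouse TRPC4beta and mu-opioid receptor | schedule = Fluo4 dye loading 45 min at room temperature, 110 s recording | measure = B-scored integrated calcium fluorescence ratio | signal = Fluo4 calcium-sensitive dye fluorescence, kinetic, 1 Hz baseline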
TRPC4 potent: TRPC4 (mouse) allosteric potentiation. hit rate 0.42% among 310,000. AID 2227. HEK293 TRPC4beta/mu-opioid, DAMGO EC20, Fluo-4 Ca2+ flux; hits give high values. Q9QUQ5. B-score at 10 µM;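 active = B-score of calcium response area above 5 SD of library B-scores, with initial fluorescence ratio within 5 SD of library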;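 note: B-score of integrated fluorescence ratio over time as area under calcium response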
TRPC6 activator: mouse TRPC6 channel activation. Q61143. HEK293-TRPC6 membrane potential dye fluorescence; hits give high values. B-score at 10 µM. hit rate 0.13% among 310,000;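 active = B-score of the integrated fluorescence ratio above library mean plus 3 SD, and starting fluorescence ratio within library mean plus 5 SD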;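 note: higher score means more depolarization so channel activation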
TRPC6 inh: blocks the mouse TRPC6 cation channel; HEK293-TRPC6, membrane potential dye, ACh-evoked depolarization; hits give low values; B-score at 10 µM; hit rate 1.1% among 310,000; AID 2553;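 active = B-score under library mean minus 3 SD, initial fluorescence not abnormally high, positive integrated signal ratio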;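 note: B-score derived from integrated fluorescence ratio over the kinetic read; more negative B-score means stronger inhibition of depolarization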
TRPC4 block: blocks the mouse TRPC4 cation channel; HEK293 TRPC4beta/mu-opioid, DAMGO-evoked Fluo4 calcium flux; hits give low values; Q9QUQ5; hit rate 0.39% among 300,000; B-score at 10 µM; AID 2247;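 active = B-score over 3 SD under the library average, no early fluorescence shift, positive overall ratio signal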
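Signal: kinetic Fluo4 fluorescence imaging of calcium influx. Material: stable TRPC4beta/mu-opioid receptor HEK293 cells. Probe or stimulus: DAMGO in two steps, submaximal then maximal.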
* hit, by the source's call. In the library only some 2.3% were active in any assay of this set; here they are far more common.

For CCOc1cc(Br)ccc1S(=O)(=O)N1CC(C)OC(C)C1 (stereo not drawn) the results were TRPC4 act 43*, TRPC4 potent inactive, TRPC6 activator inactive, TRPC6 inh inactive and TRPC4 block inactive.
Cc1ccc(SC[C@H](Cc2ccccc2)N2CCN(CC(C)C)CCC2=O)cc1 was read as TRPC4 act 47*, TRPC4 potent inactive, TRPC6 activator inactive and TRPC6 inh inactive.
CCCC(=O)Nc1ccc(C(=O)NNC(=S)NC(=O)c2cccs2)cc1 was read as TRPC4 act inactive, TRPC4 potent inactive, TRPC6 activator inactive, TRPC6 inh inactive and TRPC4 block inactive.
`CC(=O)N(Nc1ccccc1)c1ccccc1` gave TRPC4 act inactive, TRPC4 potent inactive, TRPC6 activator inactive, TRPC6 inh inactive and TRPC4 block inactive.
For Cn1c(=O)c2c(nc(CN3CCc4ccccc4C3)n2Cc2cccc(Cl)c2)n(C)c1=O the results were TRPC4 act inactive, TRPC4 potent 73*, TRPC6 activator inactive, TRPC6 inh inactive and TRPC4 block inactive.
For O=C(c1ccc(COc2ccccc2Br)cc1)N1CCCCC1 the results were TRPC4 act inactive, TRPC4 potent 10*, TRPC6 activator inactive, TRPC6 inh inactive and TRPC4 block inactive.
CCC(=O)c1ccccc1OCCCN1CCC(Cc2ccccc2)CC1 was read as TRPC4 act inactive, TRPC4 potent inactive, TRPC6 activator inactive, TRPC6 inh -6.5* and TRPC4 block inactive.
For O=C(OC1C2CCC1C1CN(CCc3ccccc3)CC12)c1ccccc1 (stereo not drawn) the results were TRPC4 act inactive, TRPC4 potent inactive, TRPC6 activator inactive, TRPC6 inh inactive and TRPC4 block -6*.
CC1CCCC(NC(=O)c2ccc3c(c2)NC(=O)CS3)C1C (stereo not drawn) was read as TRPC4 act inactive, TRPC4 potent inactive, TRPC6 activator inactive, TRPC6 inh inactive and TRPC4 block inactive.
Screening C=CCCCCCCCCC(=O)NN returned TRPC4 act inactive, TRPC4 potent inactive, TRPC6 activator inactive, TRPC6 inh inactive and TRPC4 block inactive.
`S=c1[nH]nc(COc2ccc(Cl)cc2Cl)n1-c1ccccc1` gave TRPC4 act 54*, TRPC4 potent inactive, TRPC6 activator inactive, TRPC6 inh inactive and TRPC4 block inactive.
CC1CCC(NC(=O)c2ccc(NC(=O)CC3SC(N4CCCC4)=NC3=O)cc2)CC1 (stereo not drawn) was read as TRPC4 act inactive, TRPC4 potent inactive, TRPC6 activator inactive, TRPC6 inh inactive and TRPC4 block inactive.
`Cn1cccc1-c1nc2ccccc2n1Cc1ccccc1` gave TRPC4 act inactive, TRPC4 potent inactive, TRPC6 activator inactive, TRPC6 inh inactive and TRPC4 block -5*.
Cc1ccc(CNc2nc(-c3cccs3)nc3ccccc23)cc1 was read as TRPC4 act inactive, TRPC4 potent inactive, TRPC6 activator inactive, TRPC6 inh inactive and TRPC4 block inactive.
`CCCn1c(N2CCN(C(=O)/C=C/C(=O)O)CC2)nc2ccccc21` gave TRPC4 act 57*, TRPC4 potent inactive, TRPC6 activator inactive, TRPC6 inh inactive and TRPC4 block inactive.
`CC1CC(C)CN(C(=O)COc2ccc([N+](=O)[O-])cc2Cl)C1` (stereo not drawn) gave TRPC4 act inactive, TRPC4 potent inactive, TRPC6 activator inactive, TRPC6 inh inactive and TRPC4 block inactive.
`CC1Cc2ccccc2N1C(=O)c1ccc(N2CCCC2)c([N+](=O)[O-])c1` (stereo not drawn) gave TRPC4 act inactive, TRPC4 potent inactive, TRPC6 activator inactive, TRPC6 inh inactive and TRPC4 block inactive.
Screening CCOC(=O)N1CCC(N2CCN(Cc3ccccc3)C(CCO)C2)CC1 (stereo not drawn) returned TRPC4 act inactive, TRPC4 potent inactive, TRPC6 activator inactive, TRPC6 inh inactive and TRPC4 block inactive.
For Cc1ccc2oc(C(=O)N3CCC(O)(c4ccccc4)CC3)c(C)c2c1 the results were TRPC4 act inactive, TRPC4 potent 15*, TRPC6 activator inactive, TRPC6 inh inactive and TRPC4 block inactive.
